From the M2OR odorant receptor database

What was measured:
Settings in all cases: stereoisomer not certain
[1] = molecular target: T1, UniProt Q8VGC6
T1 sequence (whole entry): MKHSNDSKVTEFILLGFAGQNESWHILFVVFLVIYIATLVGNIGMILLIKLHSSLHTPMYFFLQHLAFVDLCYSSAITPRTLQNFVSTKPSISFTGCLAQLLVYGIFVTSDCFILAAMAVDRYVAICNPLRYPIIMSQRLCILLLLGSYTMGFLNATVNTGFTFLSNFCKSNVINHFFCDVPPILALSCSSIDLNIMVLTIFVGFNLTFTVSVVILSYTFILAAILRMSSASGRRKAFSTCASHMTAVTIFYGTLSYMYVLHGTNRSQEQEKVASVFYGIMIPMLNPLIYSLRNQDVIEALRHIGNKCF
Procedure, shortened: (§1)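 Each entry records the cell line, G-protein, co-transfected protein and tags used. Methods varied with the source, often transient luciferase assays in mammalian cell lines. A receptor–molecule pair is called responsive (active) if the original authors judged its signal statistically different from baseline and non-responsive (inactive) otherwise.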

[2] = molecular target: T2, UniProt Q8VGD7
T2 sequence (whole entry): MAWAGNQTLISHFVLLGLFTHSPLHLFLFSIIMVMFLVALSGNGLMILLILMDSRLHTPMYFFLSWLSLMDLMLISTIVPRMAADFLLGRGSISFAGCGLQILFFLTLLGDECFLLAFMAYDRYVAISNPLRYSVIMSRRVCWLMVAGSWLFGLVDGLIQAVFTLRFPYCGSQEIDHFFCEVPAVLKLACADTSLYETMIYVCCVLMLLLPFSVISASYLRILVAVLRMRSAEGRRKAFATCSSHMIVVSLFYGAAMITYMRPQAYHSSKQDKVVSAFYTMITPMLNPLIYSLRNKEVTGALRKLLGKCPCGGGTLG
Procedure, shortened: as §1

[3] = molecular target: T3, UniProt Q8VGH1
T3 sequence (whole entry): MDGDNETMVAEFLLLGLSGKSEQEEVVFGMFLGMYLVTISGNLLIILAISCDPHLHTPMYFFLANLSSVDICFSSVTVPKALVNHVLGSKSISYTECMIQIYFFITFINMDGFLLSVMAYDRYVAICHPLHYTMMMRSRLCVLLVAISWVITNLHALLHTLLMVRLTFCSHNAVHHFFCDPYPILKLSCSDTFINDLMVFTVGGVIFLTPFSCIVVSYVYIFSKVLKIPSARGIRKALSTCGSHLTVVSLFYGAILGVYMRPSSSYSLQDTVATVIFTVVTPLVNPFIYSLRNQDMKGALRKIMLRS
Procedure, shortened: as §1

[4] = molecular target: T4, UniProt Q8VGJ1
T4 sequence (whole entry): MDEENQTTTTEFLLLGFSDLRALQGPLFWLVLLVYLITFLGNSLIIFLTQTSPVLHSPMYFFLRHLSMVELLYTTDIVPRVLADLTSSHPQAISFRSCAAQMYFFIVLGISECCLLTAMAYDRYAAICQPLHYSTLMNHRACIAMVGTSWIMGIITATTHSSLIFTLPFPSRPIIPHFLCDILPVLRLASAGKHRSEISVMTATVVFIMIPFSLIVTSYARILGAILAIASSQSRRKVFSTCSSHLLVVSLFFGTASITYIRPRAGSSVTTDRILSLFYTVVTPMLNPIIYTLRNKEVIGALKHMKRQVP
Procedure, shortened: as §1

[5] = molecular target: T5, UniProt Q8VGJ3
T5 sequence (whole entry): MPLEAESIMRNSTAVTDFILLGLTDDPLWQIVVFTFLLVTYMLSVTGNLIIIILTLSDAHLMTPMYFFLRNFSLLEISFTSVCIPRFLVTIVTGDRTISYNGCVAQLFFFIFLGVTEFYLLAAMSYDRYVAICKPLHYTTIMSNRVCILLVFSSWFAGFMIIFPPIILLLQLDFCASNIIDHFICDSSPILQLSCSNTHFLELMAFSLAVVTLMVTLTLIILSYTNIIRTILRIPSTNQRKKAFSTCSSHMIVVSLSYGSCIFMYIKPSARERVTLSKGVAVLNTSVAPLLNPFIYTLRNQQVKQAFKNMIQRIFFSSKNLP
Procedure, shortened: as §1

[6] = molecular target: T6, UniProt Q8VGJ5
T6 sequence (whole entry): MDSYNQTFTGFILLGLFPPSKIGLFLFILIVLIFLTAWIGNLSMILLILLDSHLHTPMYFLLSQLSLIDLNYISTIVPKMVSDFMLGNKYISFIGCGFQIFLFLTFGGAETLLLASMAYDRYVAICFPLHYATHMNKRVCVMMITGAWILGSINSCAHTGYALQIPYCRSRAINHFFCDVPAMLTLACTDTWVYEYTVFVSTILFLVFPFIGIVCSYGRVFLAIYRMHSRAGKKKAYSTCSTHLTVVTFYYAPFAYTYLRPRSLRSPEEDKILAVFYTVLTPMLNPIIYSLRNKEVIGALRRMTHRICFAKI
Procedure, shortened: as §1

[7] = molecular target: T7, UniProt Q8VGL0
T7 sequence (whole entry): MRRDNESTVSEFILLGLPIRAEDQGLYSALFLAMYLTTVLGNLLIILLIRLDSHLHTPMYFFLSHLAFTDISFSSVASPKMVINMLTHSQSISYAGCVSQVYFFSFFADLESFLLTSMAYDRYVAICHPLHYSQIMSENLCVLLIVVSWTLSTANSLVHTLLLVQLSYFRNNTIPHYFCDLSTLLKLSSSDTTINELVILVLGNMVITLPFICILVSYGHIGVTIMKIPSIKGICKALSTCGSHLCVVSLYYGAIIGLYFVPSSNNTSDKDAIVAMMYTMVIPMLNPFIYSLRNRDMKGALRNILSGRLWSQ
Procedure, shortened: as §1

[8] = molecular target: T8, UniProt Q8VGL7
T8 sequence (whole entry): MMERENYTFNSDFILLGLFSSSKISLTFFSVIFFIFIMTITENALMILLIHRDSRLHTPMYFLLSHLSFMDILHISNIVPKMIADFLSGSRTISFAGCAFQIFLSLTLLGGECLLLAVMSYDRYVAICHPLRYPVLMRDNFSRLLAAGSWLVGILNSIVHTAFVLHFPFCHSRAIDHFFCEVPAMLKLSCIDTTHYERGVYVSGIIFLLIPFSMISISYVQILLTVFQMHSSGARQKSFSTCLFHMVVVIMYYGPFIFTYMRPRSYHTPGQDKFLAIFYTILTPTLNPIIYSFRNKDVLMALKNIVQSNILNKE
Procedure, shortened: as §1

[9] = molecular target: T9, UniProt Q8VGM2
T9 sequence (whole entry): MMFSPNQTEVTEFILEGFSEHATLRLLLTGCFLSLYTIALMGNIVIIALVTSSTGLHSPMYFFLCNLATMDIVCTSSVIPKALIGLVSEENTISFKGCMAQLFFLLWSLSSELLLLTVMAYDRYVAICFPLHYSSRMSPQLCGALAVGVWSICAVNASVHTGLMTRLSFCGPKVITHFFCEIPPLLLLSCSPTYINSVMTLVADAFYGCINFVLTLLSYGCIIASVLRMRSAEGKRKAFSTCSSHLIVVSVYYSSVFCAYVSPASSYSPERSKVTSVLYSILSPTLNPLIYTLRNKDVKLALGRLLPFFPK
Procedure, shortened: as §1

[10] = molecular target: T10, UniProt Q8VGP6
T10 sequence (whole entry): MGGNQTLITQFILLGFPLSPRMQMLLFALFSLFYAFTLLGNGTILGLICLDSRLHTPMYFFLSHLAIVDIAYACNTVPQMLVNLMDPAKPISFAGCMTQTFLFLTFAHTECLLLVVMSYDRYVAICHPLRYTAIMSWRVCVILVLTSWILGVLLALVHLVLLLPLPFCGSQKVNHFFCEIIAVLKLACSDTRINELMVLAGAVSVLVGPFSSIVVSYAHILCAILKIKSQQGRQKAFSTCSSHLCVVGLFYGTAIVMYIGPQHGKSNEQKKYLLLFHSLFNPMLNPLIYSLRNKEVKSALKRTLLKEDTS
Procedure, shortened: as §1

[11] = molecular target: T11, UniProt Q8VGQ3
T11 sequence (whole entry): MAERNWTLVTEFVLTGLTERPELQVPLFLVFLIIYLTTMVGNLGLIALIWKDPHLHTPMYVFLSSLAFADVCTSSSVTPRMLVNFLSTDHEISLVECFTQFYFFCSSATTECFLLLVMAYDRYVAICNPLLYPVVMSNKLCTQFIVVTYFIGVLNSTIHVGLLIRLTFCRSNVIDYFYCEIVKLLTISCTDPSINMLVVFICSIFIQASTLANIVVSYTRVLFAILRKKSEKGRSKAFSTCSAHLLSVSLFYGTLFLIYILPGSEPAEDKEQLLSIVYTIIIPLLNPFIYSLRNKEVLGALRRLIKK
Procedure, shortened: as §1

[12] = molecular target: T12, UniProt Q8VGT4
T12 sequence (whole entry): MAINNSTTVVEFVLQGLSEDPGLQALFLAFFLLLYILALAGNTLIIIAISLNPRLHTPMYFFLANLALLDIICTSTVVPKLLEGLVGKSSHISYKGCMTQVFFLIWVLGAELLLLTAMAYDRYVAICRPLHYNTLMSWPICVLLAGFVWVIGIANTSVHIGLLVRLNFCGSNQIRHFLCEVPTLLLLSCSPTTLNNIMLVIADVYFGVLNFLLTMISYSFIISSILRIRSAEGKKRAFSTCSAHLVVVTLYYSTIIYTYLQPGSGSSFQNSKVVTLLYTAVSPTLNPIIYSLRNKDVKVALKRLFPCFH
Procedure, shortened: as §1

[13] = molecular target: T13, UniProt Q8VGU3
T13 sequence (whole entry): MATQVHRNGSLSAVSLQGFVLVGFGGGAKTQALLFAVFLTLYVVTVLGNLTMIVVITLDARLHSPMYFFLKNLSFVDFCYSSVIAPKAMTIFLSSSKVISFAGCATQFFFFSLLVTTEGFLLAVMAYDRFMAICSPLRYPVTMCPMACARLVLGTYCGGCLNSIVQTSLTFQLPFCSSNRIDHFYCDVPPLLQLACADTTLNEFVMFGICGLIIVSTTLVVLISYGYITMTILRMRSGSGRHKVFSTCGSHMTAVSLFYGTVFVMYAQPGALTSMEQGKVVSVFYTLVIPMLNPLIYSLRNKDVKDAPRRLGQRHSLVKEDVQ
Procedure, shortened: as §1

[14] = molecular target: T14, UniProt Q8VGV1
T14 sequence (whole entry): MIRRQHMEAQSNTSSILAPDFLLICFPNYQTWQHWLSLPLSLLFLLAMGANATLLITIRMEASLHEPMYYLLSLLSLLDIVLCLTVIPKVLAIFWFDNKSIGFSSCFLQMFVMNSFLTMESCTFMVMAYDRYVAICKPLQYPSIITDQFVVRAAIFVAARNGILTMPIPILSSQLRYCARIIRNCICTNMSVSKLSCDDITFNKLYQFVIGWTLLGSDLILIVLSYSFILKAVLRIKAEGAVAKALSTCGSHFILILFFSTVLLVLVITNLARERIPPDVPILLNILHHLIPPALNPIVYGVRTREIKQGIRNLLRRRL
Procedure, shortened: as §1

[15] = molecular target: T15, UniProt Q8VGV7
T15 sequence (whole entry): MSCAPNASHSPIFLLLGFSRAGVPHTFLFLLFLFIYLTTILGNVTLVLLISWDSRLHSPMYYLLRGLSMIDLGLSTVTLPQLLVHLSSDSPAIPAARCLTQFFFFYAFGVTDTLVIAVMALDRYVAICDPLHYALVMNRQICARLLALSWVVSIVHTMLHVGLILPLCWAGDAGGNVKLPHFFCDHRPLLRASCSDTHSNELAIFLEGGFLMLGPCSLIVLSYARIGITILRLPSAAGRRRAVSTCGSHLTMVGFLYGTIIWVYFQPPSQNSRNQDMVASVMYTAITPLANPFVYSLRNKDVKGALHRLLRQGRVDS
Procedure, shortened: as §1

[16] = molecular target: T16, UniProt Q8VGX3
T16 sequence (whole entry): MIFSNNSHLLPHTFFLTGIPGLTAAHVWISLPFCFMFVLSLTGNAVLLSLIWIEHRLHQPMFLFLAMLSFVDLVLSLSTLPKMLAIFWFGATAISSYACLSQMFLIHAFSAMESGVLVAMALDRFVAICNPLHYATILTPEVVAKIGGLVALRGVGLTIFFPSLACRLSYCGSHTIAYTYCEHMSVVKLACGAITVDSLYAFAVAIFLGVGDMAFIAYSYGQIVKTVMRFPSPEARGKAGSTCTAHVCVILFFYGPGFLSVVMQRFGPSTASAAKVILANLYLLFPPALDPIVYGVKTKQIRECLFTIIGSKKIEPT
Procedure, shortened: as §1

[17] = molecular target: T17, UniProt Q8VGX5
T17 sequence (whole entry): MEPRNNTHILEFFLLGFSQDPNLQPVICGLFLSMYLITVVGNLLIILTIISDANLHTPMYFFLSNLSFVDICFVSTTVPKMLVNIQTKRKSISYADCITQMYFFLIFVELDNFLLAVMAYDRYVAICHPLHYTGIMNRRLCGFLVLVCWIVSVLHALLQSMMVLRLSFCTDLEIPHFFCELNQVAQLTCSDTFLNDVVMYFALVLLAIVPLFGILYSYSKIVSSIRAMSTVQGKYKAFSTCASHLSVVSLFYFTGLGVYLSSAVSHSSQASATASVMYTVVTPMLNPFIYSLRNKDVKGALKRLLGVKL
Procedure, shortened: as §1

Compound	odorant receptor agonist call [1]	odorant receptor agonist call [2]	odorant receptor agonist call [3]	odorant receptor agonist call [4]	odorant receptor agonist call [5]	odorant receptor agonist call [6]	odorant receptor agonist call [7]	odorant receptor agonist call [8]	odorant receptor agonist call [9]	odorant receptor agonist call [10]	odorant receptor agonist call [11]	odorant receptor agonist call [12]	odorant receptor agonist call [13]	odorant receptor agonist call [14]	odorant receptor agonist call [15]	odorant receptor agonist call [16]	odorant receptor agonist call [17]
CCCCCCCCS	active	inactive	inactive	inactive	inactive	inactive	inactive	inactive	inactive	inactive	inactive	inactive	inactive	inactive	inactive	inactive	inactive
CC(C)=CCCC(C)=CCO	active	inactive	inactive	inactive	inactive	inactive	inactive	inactive	inactive	inactive	inactive	inactive	inactive	inactive	inactive	inactive	active
